Source: PubChem
NPY2 pot ag: potentiators or agonists of human neuropeptide Y receptor Y2 | P49146 | cells expressing NPY-Y2, potentiator/agonist read-out | activation, % at 3.6 µM | hit rate 0.45% among 220,000; in the data active = activation above about 27%;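 also: cells stimulated with NPY near EC25 plus isoproterenol at EC100; 0% = vehicle plus submaximal agonist and 100% = vehicle plus saturating agonist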
Target sequence (P49146 whole entry, looked up): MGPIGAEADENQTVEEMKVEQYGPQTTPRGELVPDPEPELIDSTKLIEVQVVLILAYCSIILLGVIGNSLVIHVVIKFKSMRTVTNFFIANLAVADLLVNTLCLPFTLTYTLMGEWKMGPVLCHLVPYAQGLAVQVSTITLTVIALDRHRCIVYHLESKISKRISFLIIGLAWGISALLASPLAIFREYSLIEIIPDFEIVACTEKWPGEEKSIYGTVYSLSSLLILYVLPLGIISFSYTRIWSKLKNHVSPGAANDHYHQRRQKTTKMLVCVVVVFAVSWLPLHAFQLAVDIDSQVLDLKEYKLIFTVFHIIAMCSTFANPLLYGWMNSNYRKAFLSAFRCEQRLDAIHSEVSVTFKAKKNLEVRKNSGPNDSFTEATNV
NPY1 pot ag: human NPY-Y1 potentiation or agonism, primary screen. AID 1304. activation, % at 3.6 µM. hit rate 0.37% among 220,000. NPY-Y1 expressing cells, potentiator/agonist activation; in the data active = activation above about 33%, passing the limit was not always enough;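 also: cells stimulated with NPY at EC10 then isoproterenol at EC100; 0% = low agonist plus stimulus and 100% = saturating agonist plus stimulus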
NPY-Y2 antag: blocks the human neuropeptide Y Y2 receptor | P49146 | NPY-Y2 expressing cells, antagonist mode | inhibition, % at 2.7 µM | hit rate 0.99% among 140,000 | AID 793;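 also: 0% = vehicle with agonist challenge and 100% = reference antagonist with challenge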
NPY-Y1 antag: blocks the human neuropeptide Y Y1 receptor; AID 1040; hit rate 1% among 200,000; P25929; HEK293-CNG Y1 cells, membrane potential fluorescence; NPY at EC95, then isoproterenol; inhibition, % at 3.6 µM;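 active = inhibition above the campaign mean inhibition of all tested compounds plus 3 SD, cut at about 20% in these data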;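 also: 0% = DMSO wells given NPY plus isoproterenol and 100% = isoproterenol alone without NPY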
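Assay system: HEK293 Y1/CNG channel cell line; Doses: single compound dose of 3.6 µM, 0.4% DMSO; Timing: dye 3 h, compound 60 min room temperature, stimulation 45 min; Technique: Membrane-potential fluorescent dye readout; Measure: % inhibition of NPY effect.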
EP2 modulator: EP2 receptor (human) modulation. induction, % at 25 µM. hit rate 0.83% among 260,000. EP2-expressing cells, cAMP HTRF FRET, PGE2 co-stimulation. P43116;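 active = compounds whose cAMP rise, as percent of the full-agonist control response, exceeds 60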;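 also: rat C6 glioma line stably carrying human EP2 under a CMV promoter; the protocol text gives 20 µM as final concentration; 100% = response of wells given 1 µM PGE2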
Target sequence (P43116 whole entry, looked up): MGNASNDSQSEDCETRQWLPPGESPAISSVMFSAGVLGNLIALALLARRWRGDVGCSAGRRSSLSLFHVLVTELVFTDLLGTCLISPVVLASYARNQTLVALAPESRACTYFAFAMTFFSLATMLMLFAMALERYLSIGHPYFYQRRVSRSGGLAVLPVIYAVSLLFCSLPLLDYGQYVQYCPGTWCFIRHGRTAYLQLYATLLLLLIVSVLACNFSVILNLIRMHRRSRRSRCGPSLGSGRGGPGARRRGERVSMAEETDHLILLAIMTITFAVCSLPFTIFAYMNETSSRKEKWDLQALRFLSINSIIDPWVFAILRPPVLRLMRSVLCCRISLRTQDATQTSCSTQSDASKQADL
PGE2 EP2 inh: inhibitors of human EP2 prostaglandin E2 receptor | hit rate 0.52% among 260,000 | P43116 | inhibition, % at 25 µM | C6 glioma cells expressing human EP2, cAMP TR-FRET; cells stimulated with saturating PGE2 | AID 1422;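 active = percent inhibition above 40 after rounding to a whole number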;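 also: rat C6 glioma host cells with rolipram phosphodiesterase inhibitor present; the protocol text gives 20 µM as final concentration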
EP2 cAMP induct: human EP2 receptor cAMP induction, negative in counter-screens. hit rate 47% among 1,300. C6 glioma EP2 cells, cAMP HTRF induction; plus low (about EC15) PGE2 agonist. shares compounds with EP2 modulator. calls only at 20 µM (by protocol);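 active = cAMP induction above 50% in the main assay while under 30% in all four parallel counter assays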;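 also: rat C6 glioma cells stably expressing human EP2 receptor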
NPY1 antag conf: confirmation of human neuropeptide Y receptor Y1 antagonists; shares compounds with NPY-Y1 antag; HEK293-CNG NPY-Y1, membrane potential fluorescence, cAMP; NPY challenge against isoproterenol-raised cAMP; inhibition, % at 3.6 µM; hit rate 21% among 1,200; AID 1254; in the data active = inhibition above about 20%;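 also: 0% = vehicle with agonist plus stimulus and 100% = stimulus alone without agonist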
NPY-Y2 antag ct: human NPY-Y2 antagonism in NPY-Y1 counter-screen | AID 1255 | shares compounds with NPY-Y1 antag | hit rate 28% among 1,200 | inhibition, % at 3.6 µM | HEK293 NPY-Y2 CNG membrane potential fluorescence; cells given NPY, then isoproterenol;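 also: 0% = DMSO with agonist challenge and 100% = reference antagonist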
NPY-Y1 confirm: human NPY-Y1 potentiation or agonism, confirmation; cell-based NPY-Y1 potentiator/agonist assay; shares compounds with NPY1 pot ag; hit rate 20% among 280; activation, % at 3.6 µM; AID 1546; in the data active = activation above about 45%;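 also: cells challenged with NPY at its EC10 plus isoproterenol stimulus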
NPY-Y2 counter: NPY-Y2 potentiation or agonism as NPY-Y1 counter-screen | hit rate 20% among 280 | shares compounds with NPY1 pot ag | AID 1649 | HEK293-CNG cells, membrane-potential fluorescence (FLIPR), 1536-well | activation, % at 3.6 µM; in the data active = activation above about 33%
NPY-Y1 ag: activates human NPY-Y1, counter-screen for NPY-Y1 potentiators | shares compounds with NPY1 pot ag | HEK293 Y1-CNGC, membrane potential fluorescence, agonist mode | activation, % at 3.6 µM | hit rate 50% among 280 | AID 1697;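 active = percent activation above the mean of DMSO-only control wells plus 3 SD of those wells, cut at about 18% in these data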;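 also: cells challenged with isoproterenol plus Ro 20-1724 with no NPY in test wells; Y1 agonism lowers isoproterenol-driven cAMP and reduces probe fluorescence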
NPY-Y2 ag: activates human NPY-Y2, counter-screen for NPY-Y1 hits; hit rate 67% among 280; HEK293 Y2-CNGC, membrane potential fluorescence, agonist mode; shares compounds with NPY1 pot ag; activation, % at 3.6 µM;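 active = activation above the solvent-only control wells' mean plus 3 SD, cut at about 11% in these data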;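 also: 0% = DMSO with isoproterenol and 100% = 40 nM NPY maximal response; agonism lowers cAMP so well fluorescence drops in active wells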
CNGC counter: blocks cyclic nucleotide gated channel in NPY-Y1 counter-screen; inhibition, % at 3.6 µM; HEK293-CNG parental, isoproterenol cAMP, membrane potential fluorescence; hit rate 42% among 280; shares compounds with NPY1 pot ag; AID 1704;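 active = inhibition above the mean of stimulated solvent-only control wells plus 3 SD, cut at about 22% in these data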;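 also: 0% = isoproterenol-stimulated DMSO wells and 100% = unstimulated DMSO wells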
Numbers without * were called inactive; i = inactive; . = no result shown; + = active, no number. Sampled rows, rich in hits. Any-hit rate of the full collection: about 2.8%. Rule as the data show it, unless noted: active = inhibition above about 17%; inactive = the rest.

SMILES	NPY2 pot ag	NPY1 pot ag	NPY-Y2 antag	NPY-Y1 antag	EP2 modulator	PGE2 EP2 inh	NPY1 antag conf	NPY-Y2 antag ct	others
Cc1cc2cc(C(c3nnnn3Cc3ccccc3)N3CCC(O)CC3)c(=O)[nH]c2cc1C (centres undefined)	.	.	.	.	-62	9	.	.
Cc1ccsc1C(=O)C1CCCN(Cc2cccn2-c2ccc(Cl)cn2)C1 (centres undefined)	-24	-36	.	41*	-27	1	42*	38*
CC(C)Oc1cccc(C(=O)C2CCCN(Cc3cccn3-c3ccccn3)C2)c1 (centres undefined)	-22	-58	.	49*	-10	7	44*	40*
O=S(=O)(NCc1ccc2c(c1)OCO2)c1ccc2c(c1)oc1ccccc12	-9	-30	8	22*	-34	17	17	19*
Cc1ccc(NCc2n[nH]c(=S)n2Cc2ccccc2)cc1Cl	21	45*	.	-4	55	6	.	.	EP2 cAMP induct=i;NPY-Y1 confirm=12;NPY-Y2 counter=8;NPY-Y1 ag=16;NPY-Y2 ag=7;CNGC counter=10
COCCn1nnnc1C(c1ccc(C)cc1)N1CCN(C)CC1 (centres undefined)	.	.	.	.	-2	8	.	.
CC(=O)c1cccc(NC(=O)CSc2nc(-c3cccs3)cc(C(F)(F)F)n2)c1	.	.	.	.	-109	11	.	.
N#C/C(=C(/O)c1ccc([N+](=O)[O-])s1)c1nc2ccccc2[nH]1	27	48*	.	.	-36	2	.	.	NPY-Y1 confirm=15;NPY-Y2 counter=22;NPY-Y1 ag=2;NPY-Y2 ag=28*;CNGC counter=-6
CCCCCCCCCn1c2c(c(=N)c3c1CCC3)CCCC2	-40	-78	.	58*	-35	7	102*	79*
COc1ccc(OC)c(C(=O)c2coc3ccc(OC(C)=O)cc23)c1	-9	-22	3	-1	-7	14	.	.
Cc1ccc2cc(CN(C(=S)NC(C)c3ccccc3)C3CCCC3)c(=O)[nH]c2c1 (centres undefined)	.	.	.	.	17	9	.	.
COc1ccc(-c2cc(-c3n[nH]c(=S)n3-c3cccc4ccccc34)[nH]n2)cc1	-28	-23	.	55*	67*	4	85*	101*	EP2 cAMP induct=i
O=C(CSc1nnc(Cc2ccccc2)n1Cc1ccco1)NC12CC3CC(CC(C3)C1)C2	1	4	10	23*	63*	-3	5	4	EP2 cAMP induct=i
CCN(CC)CC(=O)Nc1sc2c(c1C(=O)c1ccccc1OC)CCC2	11	16	.	23*	54	10	13	2
COc1cccc(C(=O)C2CCCN(Cc3cccn3-c3ccccn3)C2)c1 (centres undefined)	-37	-46	.	37*	-10	6	35*	30*
CC1(c2ccccc2)CC(C)(C)N(C(=O)C2CCCO2)c2ccccc21 (centres undefined)	-5	-25	16	27*	69*	-1	11	8	EP2 cAMP induct=+
O=C(O)c1ccccc1-c1ccccc1C(=O)c1ccccc1	.	.	.	.	-67	16	.	.
CC(=O)OC1COC(OC2C(O)C(C)OC(OC3C(OC4CCC5(C)C(CCC6(C)C5CC=C5C7CC(C)(C)CCC7(C(=O)O)CCC56C)C4(C)CO)OCC(O)C3O)C2O)C(O)C1OC(C)=O (centres undefined)	7	60*	.	23*	-1	14	22*	12	NPY-Y1 confirm=83*;NPY-Y2 counter=68*;NPY-Y1 ag=58*;NPY-Y2 ag=62*;CNGC counter=47*
COC(=O)c1cn(C(=O)OC)c2ccccc12	-3	-1	1	4	10	7	.	.
Cc1ncccc1-c1cc2cccnc2n1CCCNC(=O)CC1CCCC1	.	.	.	.	15	8	.	.
C=CCn1c(=O)c2c(nc3n2CCN3c2cccc(Cl)c2C)n(C)c1=O	13	8	0	-7	9	6	.	.
Cc1ccccc1NC(=O)C1CCCN1S(=O)(=O)c1cccc2cccnc12 (centres undefined)	4	9	2	5	-15	14	.	.
CCOC(=O)c1c(C)nc2c(c1-c1cc(OC)ccc1OC)C(=O)c1ccccc1-2	12	-2	0	9	55	9	.	.
CCc1cc(-c2[nH]ncc2-c2ccc3c(c2)OCO3)c(O)cc1O	10	16	1	20*	28	.	21*	0	EP2 cAMP induct=i
CCc1nn2cc(-c3ccccc3)nc2s1	11	4	1	28*	-13	11	-1	0
SMILES	NPY2 pot ag	NPY1 pot ag	NPY-Y2 antag	NPY-Y1 antag	EP2 modulator	PGE2 EP2 inh	NPY1 antag conf	NPY-Y2 antag ct	others
COc1ccc(CNC(=O)C2CC(c3cccc(OC)c3)=NO2)cc1 (centres undefined)	-32	-28	12	12	-23	7	.	.
CS(=O)(=O)N1CCC(c2ccc3c(c2)OCO3)CC1	.	.	.	.	-41	4	.	.
COc1ccc(C(=O)C2CCCN(Cc3cccn3-c3ccccn3)C2)cc1F (centres undefined)	45*	55*	.	22*	-36	8	14	-1
CC(C)CN(CC(C)C)C(=O)c1cccc(S(=O)(=O)N2CCc3ccccc32)c1	-3	-5	.	29*	33	2	5	6
Cc1cc2nnn(C[C@@H](C)NC(=O)Cc3ccc(F)cc3)c2cc1C	.	.	.	.	-1	8	.	.
CCn1c(CNc2ccc(C)cc2C)nnc1SCC(=O)Nc1ncc(C)s1	.	.	.	.	8	11	.	.
